According to ChEMBL document CHEMBL3244038, “Synthesis and analgesic activity of human beta-endorphin” (1977):
Activity calls are given as the source filed them.

Key:
Mus musculus [1] = assay: Analgesic activity in icv dosed ICR mouse assessed as 50% inhibition of thermal stimulus-induced response measured for 60 to 90 mins by hot-plate test; type: functional
How it was run: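 Male ICR mice, 25-30 g. Peptide given icv (5 µl). Hot-plate latency with a 60 s cutoff. A twofold increase over the control latency (mean of two pre-drug readings) was the quantal criterion. AD50 with 95% confidence limits by Litchfield-Wilcoxon.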

Mus musculus [2] = assay: Analgesic activity in icv dosed ICR mouse assessed as 50% inhibition of heat stimulus-induced tail flick response measured for 60 to 90 mins; type: functional
How it was run: (§1)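 Male ICR mice, 25-30 g. Tail-flick latency to heat with a 10 s cutoff. A twofold increase in latency over the pre-drug control was the quantal criterion. AD50 with 95% confidence limits by Litchfield-Wilcoxon.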

Mus musculus [3] = assay: Analgesic activity in icv dosed ICR mouse assessed as 50% inhibition of acetic acid-induced writhing response administered 5 mins prior to acetic acid challenge measured for 60 to 90 mins; type: functional
Mus musculus [4] = assay: Analgesic activity iv dosed ICR mouse assessed as 50% inhibition of heat stimulus-induced tail flick response measured for 60 to 90 mins; type: functional; how it was run: as §1
Mus musculus [5] = assay: Potency index, ratio of morphine AD50 to compound AD50 for analgesic activity in iv dosed ICR mouse assessed as inhibition of heat stimulus-induced tail flick response; type: functional
Mus musculus [6] = species: Mus musculus; assay: Potency index, ratio of morphine AD50 to compound AD50 for analgesic activity in ICR mouse assessed as inhibition of thermal stimulus-induced response by hot-plate test; type: functional
Mus musculus [7] = assay: Potency index, ratio of morphine AD50 to compound AD50 for analgesic activity in icv dosed ICR mouse assessed as inhibition of acetic acid-induced writhing response; type: functional
Mus musculus [8] = assay: Potency index, ratio of morphine AD50 to compound AD50 for analgesic activity in icv dosed ICR mouse assessed as inhibition of heat stimulus-induced tail flick response; type: functional
Mus musculus [9] = assay: Analgesic activity in opiate antagonist naloxone-treated ICR mouse assessed as inhibition of acetic acid-induced writhing response at 0.38 ug, icv administered 5 mins prior to acetic acid challenge measured for 15 mins; type: functional, organism-based
How it was run: (§2)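 Male ICR mice, 25-30 g. Peptide given icv (5 µl) 5 min before i.p. 0.6% acetic acid (0.1 ml/10 g body weight). Writhes counted over 15 min.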

Mus musculus [10] = assay: Analgesic activity in opiate antagonist naloxone hydrochloride-treated ICR mouse assessed as inhibition of heat stimulus-induced tail flick response at 20.1 mg/kg, iv measured for 20 to 30 mins; type: functional, organism-based; set-up: dose 20.1 mg/kg
How it was run: (§3)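 Male ICR mice, 25-30 g. Peptide given iv via the tail vein at 9.4, 18.8 or 28.2 mg/kg. Tail-flick latency to heat with a 10 s cutoff. Percent analgesia calculated against the pre-drug control latency. For line 10, naloxone hydrochloride 1 mg/kg sc was given 5 min before 20.1 mg/kg peptide. Mean ± SEM.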

Mus musculus [11] = assay: Analgesic activity in icv dosed ICR mouse assessed as inhibition of thermal stimulus-induced response by hot-plate test in presence of opiate antagonist naloxone; type: functional, organism-based
Mus musculus [12] = assay: Analgesic activity in icv dosed ICR mouse assessed as inhibition of thermal stimulus-induced response by hot-plate test; type: functional, organism-based
How it was run: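 Male ICR mice, 25-30 g. Peptide given icv (5 µl). Hot-plate latency with a 60 s cutoff. Control latency was the mean of two pre-drug readings, with test latencies at various times after injection. Percent analgesia = (T1−T0)/(T2−T0)×100.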

Mus musculus [13] = assay: Analgesic activity in icv dosed ICR mouse assessed as inhibition of heat stimulus-induced tail flick response measured for 30 to 60 mins; type: functional, organism-based
How it was run: (§4)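 Male ICR mice, 25-30 g. Peptide given icv (5 µl) over a dose range of 0.09-0.38 µg/mouse. Tail-flick latency was measured against noxious heat with a 10 s cutoff. Control latency was the mean of two pre-drug readings. Percent analgesia = (T1−T0)/(T2−T0)×100. For line 2, naloxone 1 mg/kg sc was given 10 min after the peptide. Mean ± SEM.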

Mus musculus [14] = assay: Analgesic activity in iv dosed ICR mouse assessed as inhibition of heat stimulus-induced tail flick response measured for 20 to 30 mins; type: functional, organism-based; how it was run: as §3
Mus musculus [15] = assay: Analgesic activity in ICR mouse assessed as inhibition of acetic acid-induced writhing response at 0.38 ug, icv administered 5 mins prior to acetic acid challenge measured for 15 mins; type: functional, organism-based; how it was run: as §2
Mus musculus [16] = assay: Analgesic activity in ICR mouse assessed as inhibition of heat stimulus-induced tail flick response at 0.38 ug, icv administered opiate antagonist naloxone at 10 mins post compound treatment measured for 30 to 60 mins; type: functional, organism-based; how it was run: as §4

`CN1CC[C@]23c4c5ccc(O)c4O[C@H]2[C@@H](O)C=C[C@H]3[C@H]1C5` [MORPHINE] showed an AD50 (Mus musculus [1]) of 0.031 nmol, an AD50 (Mus musculus [2]) of 0.026 nmol and an AD50 (Mus musculus [3]) of 0.026 nmol. It also gave an AD50 (Mus musculus [4]) of 3.32 µmol/kg.
For H-YGGFMTSEKSQTPLVTLFKNAIIKNAHKKGQ-OH, the Ratio (Mus musculus [5]) was 3.5, the Ratio (Mus musculus [6]) was 17.5 and the Ratio (Mus musculus [7]) was 19.5. For the same compound, the Ratio (Mus musculus [8]) was 33.
`CC[C@H](C)[C@H](NC(=O)[C@H](C)NC(=O)[C@H](CC(N)=O)NC(=O)[C@H](CCCCN)NC(=O)[C@H](Cc1ccccc1)NC(=O)[C@H](CC(C)C)NC(=O)[C@@H](NC(=O)[C@@H](NC(=O)[C@H](CC(C)C)NC(=O)[C@@H]1CCCN1C(=O)[C@@H](NC(=O)[C@H](CCC(N)=O)NC(=O)[C@H](CO)NC(=O)[C@H](CCCCN)NC(=O)[C@H](CCC(=O)O)NC(=O)[C@H](CO)NC(=O)[C@@H](NC(=O)[C@H](CCSC)NC(=O)[C@H](Cc1ccccc1)NC(=O)CNC(=O)CNC(=O)[C@@H](N)Cc1ccc(O)cc1)[C@@H](C)O)[C@@H](C)O)C(C)C)[C@@H](C)O)C(=O)N[C@H](C(=O)N[C@@H](CCCCN)C(=O)N[C@@H](CC(N)=O)C(=O)N[C@@H](C)C(=O)N[C@@H](Cc1ccc(O)cc1)C(=O)N[C@@H](CCCCN)C(=O)N[C@@H](CCCCN)C(=O)NCC(=O)N[C@@H](CCC(=O)O)C(=O)O)[C@@H](C)CC` was tested, and the Ratio (Mus musculus [5]) was 3.4, the inhibition (Mus musculus [9]) was “inactive” and the inhibition (Mus musculus [10]) was “inactive”. The inhibition (Mus musculus [11]) was “inactive”, the Ratio (Mus musculus [6]) was 32.8 and the inhibition (Mus musculus [12]) was “Active”. The Ratio (Mus musculus [7]) was 17.3, the inhibition (Mus musculus [13]) was “Dose-dependent effect” and the inhibition (Mus musculus [14]) was “Dose-dependent effect”. The inhibition (Mus musculus [15]) was “Active”, the inhibition (Mus musculus [16]) was “inactive” and the Ratio (Mus musculus [8]) was 48.4.
